From ChEMBL document CHEMBL1124472, “Renal vasodilators. The role of the 4-substituent in isoquinolin-3-ol cardiovascular agents: 4-ureido derivatives of isoquinolin-3-ol with selective renal vasodilator properties” (1989)

Experiments:
Conditions in all cases: route intravenous
[1] = tested on: Canis familiaris; test: (§1) Percent change in renal blood flow by 1.2 mg/kg of compound administered intravenously in dog; type: functional, Canis lupus familiaris, Kidney
Summary of the method: (§2)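 Adult dogs anesthetized with pentobarbital (45 mg/kg ip), instrumented for electromagnetic renal artery flow; femoral artery cannulated for blood pressure, cardiotachometer for heart rate; iv via femoral vein. Cumulative infusion at rising rates, 5 min each (0.2+1.0 mg/kg for 1.2; 0.2+1.0+5.0 mg/kg for 6.2), in 0.9% saline ± acid/base; ≥2 dogs; maximal % change from predrug over ≥30 min; RVR = MAP/RBF.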

[2] = tested on: Canis familiaris; test: Percent change in heart rate by 1.2 mg/kg of compound administered intravenously in dog; type: functional, Canis lupus familiaris; summary of the method: as §2
[3] = tested on: Canis familiaris; test: Percent change in mean arterial blood pressure by 1.2 mg/kg of compound administered intravenously in dog; type: functional, Canis lupus familiaris; summary of the method: as §2
[4] = tested on: Canis familiaris; test: Percent change in renal vascular resistant e by 1.2 mg/kg of compound administered intravenously in dog; type: functional, Canis lupus familiaris; summary of the method: as §2
[5] = tested on: Canis familiaris; test: Percent change in mean arterial blood pressure by 6.2 mg/kg of compound administered intravenously in dog; type: functional, Canis lupus familiaris; summary of the method: as §2
[6] = tested on: Canis familiaris; test: Percent change in renal vascular resistant e by 6.2 mg/kg of compound administered intravenously in dog; type: functional, Canis lupus familiaris; summary of the method: as §2
[7] = tested on: Canis familiaris; test: Percent change in heart rate by 6.2 mg/kg of compound administered intravenously in dog; type: functional, Canis lupus familiaris; summary of the method: as §2
[8] = tested on: Canis familiaris; test: Percent change in renal blood flow by 6.2 mg/kg of compound administered intravenously in dog; type: functional, Canis lupus familiaris; summary of the method: as §2
[9] = tested on: Canis familiaris; test: Percent increase in myocardial contractile force by 8.75 mg/kg of compound administered intravenously in dog; type: functional, Canis lupus familiaris, Myocardium
Summary of the method: (§3)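 Adult mongrel dogs, pentobarbital 45 mg/kg ip, artificially respired; right thoracotomy, Walton Brodie strain gauge on right ventricle at 100 g baseline tension. Only dogs giving >100% contractile-force rise to dopamine (10-15 μg/kg per min × 3 min) were used. Compound in 10-15% dimethylformamide, total dose infused iv into femoral vein; % change in contractile force.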

[10] = tested on: Canis familiaris; test: Percent increase in myocardial contractile force by 0.025 mg/kg of compound administered intravenously in dog; type: functional, Canis lupus familiaris, Myocardium; summary of the method: as §3
[11] = tested on: Canis familiaris; test: Percent increase in myocardial contractile force by 1.75 mg/kg of compound administered intravenously in dog; type: functional, Canis lupus familiaris, Myocardium; summary of the method: as §3
[12] = tested on: Canis familiaris; test: as §1; type: functional, Canis lupus familiaris; summary of the method: as §2
[13] = tested on: Canis familiaris; test: Percent increase in myocardial contractile force by 1.88 mg/kg of compound administered intravenously in dog; type: functional, Canis lupus familiaris, Myocardium; summary of the method: as §3

With C=CCNC(=O)Nc1c(O)nc(C)c2cc(OC)c(OC)cc12 the Change [1] was 97%, the Change [2] was -3% and the Change [3] was 8%. For the same compound, the Change [4] was -44%.
CCCCNC(=O)Nc1c(O)nc(C)c2cc(O)c(O)cc12 gave a Change [1] of -2%, a Change [2] of 2% and a Change [3] of -1%. It also gave a Change [4] of 2%.
COc1cc2cnc(O)c(NC(C)=O)c2cc1OC was tested, and the Change [5] was 14%, the Change [6] was -12% and the Change [7] was -8%. For the same compound, the Change [8] was 30%.
CCCCC(=O)Nc1c(O)nc(C)c2cc(OC)c(OC)cc12 was tested, and the Change [5] was 3%, the Change [6] was 13% and the Change [7] was 6%. It also gave a Change [8] of -9%.
For CCNC(=O)Nc1c(O)nc(C)c2cc(OC)c(OC)cc12, the Change [1] was 28%, the Change [2] was 0% and the Change [3] was 0%. For the same compound, the Change [4] was -22%.
With COc1cc2c(C)nc(O)c(NC(=O)Nc3ccc(C(=O)O)cc3)c2cc1OC the Change [1] was 40%, the Change [2] was -12% and the Change [3] was -1%. The Change [4] was -28%.
COc1cc2c(C)nc(O)c(NC(=O)Nc3ccccc3)c2cc1OC was tested, and the Change [1] was -23%, the Change [2] was -13% and the Change [3] was 0%. The Change [4] was 35%.
COc1cc2c(C)nc(O)c(NC(=O)NC(C)(C)C)c2cc1OC gave a Change [5] of 1%, a Change [6] of -8% and a Change [7] of -4%. It also gave a Change [8] of 10%.
With CCCCNC(=O)Nc1c(O)nc(C)c2cc(OC)ccc12 the Change [1] was -12%, the Change [2] was -6% and the Change [3] was 3%. For the same compound, the Change [4] was 16%.
Compound C=CCOC(=O)Nc1c(O)nc(C)c2cc(OC)c(OC)cc12 has a Change [5] of -9%, a Change [6] of -11% and a Change [7] of -2%. It also gave a Change [8] of 2%.
Work on COc1cc2c(C)nc(O)c(NC(=O)C(C)C)c2cc1OC yielded a Change [5] of -2%, a Change [6] of -4% and a Change [7] of -1%. For the same compound, the Change [8] was -5%.
With COc1cc2c(C)nc(O)c(NC(=O)Nc3ccc(C(F)(F)F)cc3)c2cc1OC the Change [5] was 4%, the Change [6] was -29% and the Change [7] was 10%. For the same compound, the Change [8] was 49%.
Work on COc1cc2c(C)nc(O)c(NC(=O)Nc3ccc([N+](=O)[O-])cc3)c2cc1OC yielded a Change [1] of 3%, a Change [2] of -1% and a Change [3] of 1%. The Change [4] was -2%.
Work on C=CCNC(=O)Nc1c(O)nc(C)c2cc(OCC)c(OC)cc12 yielded a Change [1] of 28%, a Change [2] of 29% and a Change [3] of -2%. For the same compound, the Change [4] was -22%.
COc1cccc(NC(=O)Nc2c(O)nc(C)c3cc(OC)c(OC)cc23)c1 gave a Change [5] of -1%, a Change [6] of -36% and a Change [7] of -2%. For the same compound, the Change [8] was 59%.
COc1cc2c(C)nc(O)c(NC(C)=O)c2cc1OC showed a Change [5] of 6%, an Increase [9] of 47% and a Change [6] of -24%. For the same compound, the Change [7] was 14% and the Change [8] was 39%.
COc1cc2c(C)nc(O)c(NC(=O)Nc3cccc(C(F)(F)F)c3)c2cc1OC was tested, and the Change [5] was 2%, the Change [6] was -16% and the Change [7] was -10%. For the same compound, the Change [8] was 23%.
Work on CCc1c(O)nc(C)c2cc(OC)c(OC)cc12 yielded an Increase [10] of 143%.
COc1cc2cc(O)nc(C)c2cc1OC showed an Increase [11] of 100%.
In the case of COc1ccc(NC(=O)Nc2c(O)nc(C)c3c(OC)c(OC)c(OC)cc23)cc1, the Change [5] is reported as -4%, the Change [6] is reported as -15% and the Change [7] is reported as 7%. For the same compound, the Change [8] was 14%.
For CNC(=O)Nc1c(O)nc(C)c2cc(OC)c(OC)cc12, the Change [1] was 4%, the Change [2] was 3% and the Change [3] was 4%. It also gave a Change [4] of -5%.
COc1ccc(NC(=O)Nc2c(O)nc(C)c3cc(OC)c(OC)cc23)cc1 gave a Change [5] of 12%, a Change [6] of -32% and a Change [7] of 2%. The Change [8] was 68%.
Compound CCCCOC(=O)Nc1c(O)nc(C)c2cc(OC)c(OC)cc12 has a Change [5] of -3%, a Change [6] of 29% and a Change [7] of -6%. The Change [8] was -23%.
With COc1cc2c(C)nc(O)c(NC(=O)NC3CCCCC3)c2cc1OC the Change [1] was 7%, the Change [2] was 0% and the Change [3] was 0%. The Change [4] was -4%.
CCOc1cc2c(C)nc(O)c(NC(=O)Nc3ccc(OC)cc3)c2cc1OC was tested, and the Change [5] was 6%, the Change [6] was 15% and the Change [7] was 10%. For the same compound, the Change [8] was -8%.
Work on CCCCCC(=O)Nc1c(O)nc(C)c2cc(OC)c(OC)cc12 yielded a Change [5] of 0%, a Change [6] of 40% and a Change [7] of -9%. The Change [8] was -27%.
Work on COc1cc2c(C)nc(O)c(NC(=O)NC(C)C)c2cc1OC yielded a Change [1] of 11%, a Change [2] of 3% and a Change [3] of -9%. It also gave a Change [4] of -10%.
Compound CCCCNC(=O)Nc1c(O)nc(C)c2cc(OC)c(OC)cc12 has a Change [5] of 4%, a Change [1] of 36% and a Change [6] of -52%. The Change [7] was -2%, the Change [2] was 6% and the Change [3] was -3%. For the same compound, the Change [4] was -27% and the Change [8] was 117%.
COc1cccc(NC(=O)Nc2c(O)nc(C)c3cc(OC)ccc23)c1 showed a Change [1] of 17%, a Change [2] of 5% and a Change [3] of 2%. The Change [4] was -4%.
In the case of COc1cccc(NC(=O)Nc2c(O)nc(C)c3c(OC)c(OC)ccc23)c1, the Change [12] is reported as 17%, the Change [2] is reported as -2% and the Change [3] is reported as -3%. For the same compound, the Change [4] was -16%.
For COc1cc2c(C)nc(O)c(N)c2cc1OC, the Change [5] was 6%, the Increase [13] was 114% and the Change [1] was 23%. For the same compound, the Change [6] was -13% and the Change [7] was 4%.
CCOC(=O)c1ccc(NC(=O)Nc2c(O)nc(C)c3cc(OC)c(OC)cc23)cc1 showed a Change [1] of 2%, a Change [2] of -1% and a Change [3] of -2%. It also gave a Change [4] of -4%.
With CCCNC(=O)Nc1c(O)nc(C)c2cc(OC)c(OC)cc12 the Change [1] was 5%, the Change [2] was -7% and the Change [3] was 1%. For the same compound, the Change [4] was 0%.
